Data from paper PMC10357533 (ACS Omega, 2023).
In brackets after ≈: the same amount, converted by molar mass. Entries after “also recorded” stand apart in the source; their conditions may differ.

How the values were obtained:
[1] = test system: M. separata; settings: at 5 μg/mL concentration; cited from earlier work
[2] = test system: Aedes aegypti larvae; assay: Mosquito larvicidal assay; assay type: in vivo; settings: for LC90: (95% confidence limits); for LC50: Aedes aegypti
Procedure, shortened: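 Larvae came from later generations of a wild-derived Ae. aegypti colony kept at 25 ± 2 °C, 65–75% RH and 12:12 h light/dark. Twenty larvae per 150 mL of test solution were exposed at 100 down to 1.5625 μg/mL (twofold steps plus 75), with DMSO as vehicle. Controls were permethrin and DMSO (1 mL/150 mL). Mortality was scored at 24–96 h over four independent experiments.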

[3] = biological target: electric eel (Electrophorus electricus) AChE (Electrophorus electricus, UniProt O42275); assay: Acetylcholinesterase; assay type: biochemical; settings: for inhibition at 4 µg/mL / inhibition at 20 µg/mL / inhibition at 100 µg/mL / inhibition at 250 µg/mL: read-out: AChE inhibitory activity
Chain of electric eel (Electrophorus electricus) AChE (O42275 24-633): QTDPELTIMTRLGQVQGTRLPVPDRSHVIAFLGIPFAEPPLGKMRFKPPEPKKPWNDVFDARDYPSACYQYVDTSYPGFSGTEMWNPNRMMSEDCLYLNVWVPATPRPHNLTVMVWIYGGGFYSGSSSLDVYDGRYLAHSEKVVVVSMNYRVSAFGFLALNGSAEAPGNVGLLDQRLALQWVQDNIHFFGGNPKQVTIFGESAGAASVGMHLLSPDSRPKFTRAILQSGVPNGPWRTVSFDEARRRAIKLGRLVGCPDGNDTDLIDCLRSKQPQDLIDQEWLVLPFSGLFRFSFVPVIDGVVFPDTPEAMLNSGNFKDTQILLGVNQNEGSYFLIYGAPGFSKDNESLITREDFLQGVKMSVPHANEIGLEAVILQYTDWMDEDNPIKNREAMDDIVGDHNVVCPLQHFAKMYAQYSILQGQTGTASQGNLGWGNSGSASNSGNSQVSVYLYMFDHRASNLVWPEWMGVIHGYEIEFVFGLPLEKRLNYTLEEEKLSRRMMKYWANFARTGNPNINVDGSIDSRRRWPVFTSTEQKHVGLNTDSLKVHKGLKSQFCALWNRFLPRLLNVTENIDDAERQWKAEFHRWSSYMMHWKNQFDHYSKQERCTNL
Procedure, shortened: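 Electric eel AChE (0.25 IU/mL) was mixed with pH 8 phosphate buffer and test compound solution (500, 100, 20 or 4 μg/mL, diluted in water from DMSO stock) and held 15 min at 25 °C. DTNB (2.5 mM) and acetylthiocholine iodide (2.5 mM) were added, followed by 10 min more at 25 °C. Absorbance was read at 405 nm. Galantamine was the positive control, run in triplicate plates.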

[4] = Solubility of compounds for larvicidal testing; assay type: physicochemical; settings: larvicidal test, compounds dissolved in DMSO
[5] = test system: Plutella xylostella; settings: at 500 μg/mL; cited from earlier work
[6] = test system: Anopheles arabiensis; settings: compared with temephos; cited from earlier work

Compound	LC90 ([2]; 24 h exposure)	LC90 ([2]; 48 h exposure)	LC90 ([2]; 72 h exposure)	LC50 ([2]; 24 h)	LC50 ([2]; 48 h)	LC50 ([2]; 72 h)	LC50 ([2]; 96 h)	IC50 [3]	inhibition at 4 µg/mL [3]	inhibition at 20 µg/mL [3]	inhibition at 100 µg/mL [3]	inhibition at 250 µg/mL [3]	also measured
Cc1cc(Cl)cc2c1NC(c1cc(Br)nn1-c1ncccc1Cl)N(C)C2=O (centres unmarked) [2-(3-bromo-1-(3-chloropyridine-)-2-yl)-1H-pyrazol-5-yl-6-chloro-3,8-dimethyl-2,3-dihydroquinazolin-4(1H)-one]	–	–	–	–	–	–	–	–	–	–	–	–	mortality [1]: 80%
Cc1nc2ccccc2c(=O)n1CC(=O)Nc1ccc(Br)cc1 [4a, N-(4-Bromophenyl)-2-(2-methyl-4-oxoquinazolin-3(4H)-yl)acetamide]	8.528 (7.729–9.730) μg/mL	6.396 (5.755–7.334) μg/mL	5.273 (4.620–6.340) μg/mL	5.82 µg/mL (≈ 15.6 µM)	3.66 µg/mL (≈ 9.84 µM)	2.26 µg/mL (≈ 6.07 µM)	1.49 µg/mL (≈ 3.99 µM)	714 µM	3.75%	14%	28.6%	48.5%	LC90 ([2]; 96 h exposure): 4.470 (3.864–5.530) μg/mL
Cc1nc2ccccc2c(=O)n1CC(=O)Nc1ccc(Cl)cc1 [4b, N-(4-Chlorophenyl)-2-(2-methyl-4-oxoquinazolin-3(4H)-yl)acetamide]	31.11 (26.90–37.20) μg/mL	7.610 (6.607–9.160) μg/mL	6.945 (6.055–8.327) μg/mL	12.7 µg/mL (≈ 38.7 µM)	3.64 µg/mL (≈ 11.1 µM)	3.48 µg/mL (≈ 10.6 µM)	–	500 µM	18.1%	26.6%	34.7%	72.9%	–
Cc1nc2ccccc2c(=O)n1CC(=O)Nc1cccc(Cl)c1 [4c, N-(3-Chlorophenyl)-2-(2-methyl-4-oxoquinazolin-3(4H)-yl)acetamide]	–	–	–	15.1 µg/mL (≈ 45.9 µM)	10.1 µg/mL (≈ 30.8 µM)	4.42 µg/mL (≈ 13.5 µM)	1.8 µg/mL (≈ 5.49 µM)	231 µM	15.4%	29.3%	56.5%	97.8%	–
Cc1nc2ccccc2c(=O)n1CC(=O)Nc1ccccc1Cl [4d, N-(2-Chlorophenyl)-2-(2-methyl-4-oxoquinazolin-3(4H)-yl)acetamide]	–	–	–	52.4 µg/mL (≈ 160 µM)	22.7 µg/mL (≈ 69.3 µM)	4.2 µg/mL (≈ 12.8 µM)	–	462 µM	7.58%	19.2%	36.5%	70.3%	–
COc1ccc(NC(=O)Cn2c(C)nc3ccccc3c2=O)cc1 [4e, N-(4-Methoxyphenyl)-2-(2-methyl-4-oxoquinazolin-3(4H)-yl)acetamide]	25.81 (21.16–33.50) μg/mL	16.26 (12.95–22.06) μg/mL	12.27 (9.67–17.09) μg/mL	9.25 µg/mL (≈ 28.6 µM)	4.27 µg/mL (≈ 13.2 µM)	2.76 µg/mL (≈ 8.52 µM)	1.28 µg/mL (≈ 3.96 µM)	–	–	–	–	–	LC90 ([2]; 96 h exposure): 7.414 (5.780–10.598) μg/mL
Cc1ccc(NC(=O)Cn2c(C)nc3ccccc3c2=O)cc1 [4f, 2-(2-Methyl-4-oxoquinazolin-3(4H)-yl)-N-(p-tolyl)acetamide]	14.67 (13.22–16.69) μg/mL	14.33 (12.51–17.09) μg/mL	11.29 (9.56–14.17) μg/mL	8.67 µg/mL (≈ 28.2 µM)	5.92 µg/mL (≈ 19.3 µM)	2.08 µg/mL (≈ 6.78 µM)	–	186 µM	17.6%	34.2%	62.8%	98.9%	–
Cc1ccccc1NC(=O)Cn1c(C)nc2ccccc2c1=O [4g, 2-(2-Methyl-4-oxoquinazolin-3(4H)-yl)-N-(o-tolyl)acetamide]	–	–	–	–	–	–	–	488 µM	-1.33%	13.4%	34.6%	73.1%	solubility [4]: insoluble; also recorded: not soluble
Cc1nc2ccccc2c(=O)n1CC(=O)Nc1ccccc1 [4h, 2-(2-Methyl-4-oxoquinazolin-3(4H)-yl)-N-phenylacetamide]	–	–	–	–	–	–	> 50 µg/mL	–	–	–	–	–	LC90 ([2]; 96 h exposure): >50 (96 h) μg/mL; larvicidal activity (in words) ([2]; compared with the other compounds): less activity
Cc1nc2ccccc2c(=O)n1CC(=O)Nc1ccc([N+](=O)[O-])cc1 [4i, 2-(2-Methyl-4-oxoquinazolin-3(4H)-yl)-N-(4-nitrophenyl)acetamide]	–	–	–	–	–	–	–	454 µM	2.5%	6.08%	35.5%	75.6%	solubility [4]: insoluble; also recorded: not soluble
Clc1cc(Cl)c2ncnc(SCc3ccc(Cl)nc3)c2c1 [6,8-dichloro-4-(((6-chloropyridine-3-yl)methyl)thio)quinazoline]	–	–	–	–	–	–	–	–	–	–	–	–	mortality rate [5]: 85%
COC(=O)C1=C(C)Nc2nc3ccc(I)cc3c(=O)n2C1c1ccc(Cl)cc1 (centres unmarked) [methyl 4-(4-chlorophenyl)-8-iodo-2-methyl-6-oxo-1,6-dihydro-4H-pyrimido[2,1-b]quinazoline-3-carboxylate]	–	–	–	–	–	–	–	–	–	–	–	–	larvicidal activity (in words) [6]: significantly stronger than temephos
CC1(C)C(C=C(Cl)Cl)C1C(=O)OCc1cccc(Oc2ccccc2)c1 (centres unmarked) [permethrin, reference compound]	0.00246 (0.00192–0.00344) μg/mL	–	–	0.000643 µg/mL (≈ 0.00164 µM)	–	–	–	–	–	–	–	–	–
